{"data": "Assay results pooled from the literature", "PDGFRA": "Platelet-derived growth factor receptor alpha (PDGFRA, Homo sapiens, UniProt P16234)", "PDGFRA V561D": "Platelet-derived growth factor receptor alpha (PDGFRA, Homo sapiens, UniProt P16234, V561D)", "PDGFRA T674I": "Platelet-derived growth factor receptor alpha (PDGFRA, Homo sapiens, UniProt P16234, T674I)", "note": "Protocols differ between the studies behind these lines."}
{"Compound": "CCN(CC)c1ccc(C2=NNC(=O)CC2C)cc1[N+](=O)[O-] (stereo not drawn)", "target": "PDGFRA", "test": "enzyme activity, inhibitor", "conditions": "10 µM", "quantity": "remaining activity", "result": "91%"}
{"Compound": "CCCOc1ccc(OC)c(F)c1C(=O)c1ccc(C(=O)N[C@@H]2CNC[C@H]2NC(=O)c2ccc3[nH]ncc3c2)cc1", "target": "PDGFRA V561D", "test": "enzyme activity, inhibitor", "conditions": "10 µM", "quantity": "remaining activity", "result": "6%"}
{"Compound": "O=C(Nc1cnn(-c2csc(C(=O)NC3COC3)c2)c1)Nc1c(F)cccc1Cl", "target": "PDGFRA", "test": "enzyme activity, inhibitor", "conditions": "5 µM", "quantity": "remaining activity", "result": "107%"}
{"Compound": "CC(C)(O)[C@H]1CC[C@H](Nc2ccc3ncc(-c4cccc(C(F)(F)F)c4)n3n2)CC1", "target": "PDGFRA", "test": "enzyme activity, inhibitor", "conditions": "1 µM", "quantity": "remaining activity", "result": "44.5%"}
{"Compound": "Cc1cc(NC(=O)c2cccc3cc(-c4cccc5[nH]nc(N)c45)ccc23)ccc1F", "target": "PDGFRA", "test": "enzyme activity, inhibitor", "conditions": "0.1 µM", "quantity": "activity vs control", "result": "92%"}
{"Compound": "Cc1ccc(Nc2nccc(N(C)c3ccc4c(C)n(C)nc4c3)n2)cc1S(N)(=O)=O", "target": "PDGFRA", "test": "cell-free assay, inhibitor", "conditions": "0.5 µM", "quantity": "remaining signal", "result": "13.9%"}
{"Compound": "CN1CCN(c2cnc3c(C4CCN(C(=O)c5ccc(OC(F)(F)F)cc5N)CC4)ncnc3c2)CC1", "target": "PDGFRA", "test": "cell-free assay, competition with immobilised ligand", "conditions": "1 µM", "quantity": "remaining binding", "result": "100%"}
{"Compound": "COc1cc2ncnc(Nc3ccc(Oc4ccccc4)cc3C)c2cc1OC", "target": "PDGFRA T674I", "test": "enzyme activity, inhibitor", "conditions": "1 µM", "quantity": "inhibition", "result": "0%"}
{"Compound": "Cc1ccc(C(=O)NCc2ccsc2)cc1C#Cc1cn(C(C)C)c2ncnc(N)c12", "target": "PDGFRA V561D", "test": "enzyme activity, inhibitor", "conditions": "1 µM", "quantity": "activity vs control", "result": "1%"}
{"Compound": "COc1cc2ncnc(Nc3ccc(Oc4ccccc4)c(C)c3C)c2cc1OC", "target": "PDGFRA T674I", "test": "enzyme activity, inhibitor", "conditions": "1 µM", "quantity": "inhibition", "result": "9%"}
{"Compound": "CN([C@@H]1CCc2c(CC(=O)O)c3cc(S(C)(=O)=O)ccc3n2C1)S(=O)(=O)c1ccc(F)cc1", "target": "PDGFRA", "test": "cell-free assay, competition with immobilised ligand", "conditions": "1 µM", "quantity": "remaining binding", "result": "100%"}
{"Compound": "Cc1cnc(NC2CCOCC2)nc1-n1cnc(C(=O)NC(CN)c2cc(F)cc(Cl)c2)c1 (stereo not drawn)", "target": "Platelet-derived growth factor receptor alpha (PDGFRA, Homo sapiens, UniProt P16234, D842V)", "test": "enzyme activity, inhibitor, radiometric", "conditions": "1 µM", "quantity": "remaining activity", "result": "104%"}
{"Compound": "CNC(=O)c1cc2c(Oc3ccc(NC(=O)C4(C(=O)Nc5ccc(F)cc5)CC4)cc3)ccnc2cc1OC", "target": "PDGFRA V561D", "test": "enzyme activity, inhibitor, radiometric", "conditions": "1 µM", "quantity": "inhibition", "result": "101%"}
{"Compound": "CCC(=N\\O)/C(C)=C/c1ccc(F)cc1", "target": "PDGFRA", "test": "cell-free assay, competition with immobilised ligand", "conditions": "1 µM", "quantity": "remaining binding", "result": "78%"}
{"Compound": "CNC(=O)c1cc(Oc2ccc(NC(=O)Nc3ccc(Cl)c(C(F)(F)F)c3)cc2)ccn1", "target": "PDGFRA V561D", "test": "enzyme activity, inhibitor", "conditions": "10 µM", "quantity": "inhibition", "result": "100%"}
{"Compound": "N#CCCc1ccc2c(c1)-c1[nH]c3ccc([N+](=O)[O-])cc3c1CC(=O)N2", "target": "PDGFRA", "test": "cell-free assay", "conditions": "0.5 µM", "quantity": "remaining signal", "result": "87.4%"}
{"Compound": "Cc1ccc(NC(=O)c2ccc(C)c(C(F)(F)F)c2)cc1C#Cc1nn(C2CCC(O)CC2)c2ncnc(N)c12 (stereo not drawn)", "target": "PDGFRA V561D", "test": "enzyme activity, inhibitor", "conditions": "10 µM", "quantity": "remaining activity", "result": "0%"}
{"Compound": "CN(C)c1ncnc(-c2ccc3nc(Nc4cc(CN5CCN(C(=O)CC(F)(F)F)CC5)ccn4)[nH]c3c2)c1Cl", "target": "PDGFRA", "test": "cell-free assay, competition with immobilised ligand", "conditions": "1 µM", "quantity": "remaining binding", "result": "61%"}
{"Compound": "O=C(Nc1cnn(-c2csc(C(=O)NC3COC3)c2)c1)Nc1ccccc1Cl", "target": "PDGFRA", "test": "enzyme activity, inhibitor", "conditions": "5 µM", "quantity": "remaining activity", "result": "95.2%"}
{"Compound": "CCN(CC)CCNC(=O)c1c(C)[nH]c(/C=C2\\C(=O)Nc3ccc(F)cc32)c1C", "target": "PDGFRA", "test": "cell-free assay", "conditions": "0.5 µM", "quantity": "remaining signal", "result": "10.9%"}
{"Compound": "C[C@H](c1ccc(F)cc1)N(Cc1cccc(C(=O)O)c1)C(=O)c1cnc2ccccc2c1", "target": "PDGFRA", "test": "cell-free assay, competition with immobilised ligand", "conditions": "1 µM", "quantity": "remaining binding", "result": "100%"}
{"Compound": "Cc1ccc(NC(=O)c2ccc(CN3CCN(C)CC3)cc2)cc1Nc1nccc(-c2cccnc2)n1", "target": "PDGFRA", "test": "enzyme activity, inhibitor", "conditions": "0.5 µM", "quantity": "activity vs control", "result": "5.9%"}
{"Compound": "CC(C)(C)c1nc2c(s1)c1nc(N)ncc1c1ccc(NS(=O)(=O)c3c(F)cccc3F)c(F)c12", "target": "PDGFRA", "test": "enzyme activity, inhibitor, radiometric", "conditions": "1 µM", "quantity": "remaining activity", "result": "97%"}
{"Compound": "COc1ccc2cc(OCC3(C(=O)O)CN(C(=O)c4ccc(F)cc4)C3)ccc2c1", "target": "PDGFRA", "test": "cell-free assay, competition with immobilised ligand", "conditions": "1 µM", "quantity": "remaining binding", "result": "100%"}
{"Compound": "COc1cc(-c2cc(-c3ccc(N4CCNCC4)cc3)cnc2N)cc(OC)c1OC", "target": "PDGFRA V561D", "test": "enzyme activity, inhibitor", "conditions": "0.1 µM", "quantity": "inhibition", "result": "45%"}
{"Compound": "FC(F)(F)Oc1cccc(-c2cnc3ccc(-c4ccncc4)nn23)c1", "target": "PDGFRA", "test": "enzyme activity, inhibitor, radiometric", "conditions": "5 µM", "quantity": "activity vs control", "result": "49%"}
{"Compound": "O=C(Nc1ccc(Oc2ccc(F)cc2)cc1)N1CCc2ncccc2[C@H]1c1ccc(F)cc1", "target": "PDGFRA", "test": "cell-free assay, competition with immobilised ligand", "conditions": "1 µM", "quantity": "remaining binding", "result": "95%"}
{"Compound": "CC/C(=N\\NC(=O)NCc1cccc(O)c1)c1ccc(O)c(C)c1O", "target": "PDGFRA T674I", "test": "enzyme activity, inhibitor", "conditions": "0.1 µM", "quantity": "inhibition", "result": "-0.2%"}
{"Compound": "C[C@@H]1CN(c2cc(-c3nn(C)c4ccc(OC5(C)CC5)cc34)ncn2)C[C@H](C)O1", "target": "PDGFRA", "test": "cell-free assay, competition with immobilised ligand", "conditions": "1 µM", "quantity": "remaining binding", "result": "83%"}
{"Compound": "Nc1ncnc2occ(-c3ccc(NC(=O)Nc4cc(C(F)(F)F)ccc4F)cc3)c12", "target": "PDGFRA", "test": "enzyme activity, inhibitor", "conditions": "20 µM", "quantity": "remaining activity", "result": "0.05%"}
